Usually IC50 stands for the concentration at which inhibition is half-maximal. Lower therefore signals inhibition by little substance. The ED50 is the dose that gives a 50% effect, or the effect in half of the subjects. Broadly, the Ki is the dissociation constant of the complex between target and ligand, obtained from inhibition or displacement. The low end stands for tighter binding, the high end for weaker binding. One may read the inhibition in vivo as the drop in the measured response relative to a control, in per cent. A higher inhibition in vivo goes with a response far below the control.

From ChEMBL document CHEMBL1121553, “Substituted 6,7-dihydroimidazo[1,2-a]purin-9(4H)-ones” (J Med Chem, 1980) come the findings set out here.

In brackets after ≈: the same amount, converted by molar mass. Activity calls are given as the source filed them. The rule behind the calls is not given here.

For test [1], the species on record is Cavia porcellus. As to the kind of experiment: In vitro bronchodilator activity in isolated guinea pig tracheal spiral preparation. It counts as functional. Conditions: Trachea. The procedure, abridged:
(§1)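 Guinea pig tracheal spiral held under 1.0 g tension, equilibrated 90–120 min to maximal spontaneous tonus. One drug concentration per spiral, ≥3 trials per concentration. Relaxation was expressed as % of that produced by papaverine (10 µg/mL) in the same tissue. Concentrations are bath values in µg/mL; the 50%-relaxation concentration was obtained by regression.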

Test [2] relates to Rattus norvegicus. As to the kind of experiment: Antiallergic activity was evaluated by inhibition of allergen-induced bronchospasm in male Harlan-Wistar rats when administered intraduodenally 15 min prior to antigen challenge. It counts as functional. Conditions: intraduodenal.
Test [3] is filed under the species Cavia porcellus. As to the kind of experiment: Evaluation of in vitro bronchodilator activity in isolated guinea pig tracheal spiral preparation. It counts as functional. Conditions: Trachea. The procedure, abridged: as §1
Test [4] deals with Rattus norvegicus. The experiment in a line: In vivo bronchodilator activity in methacholine (intravenous) induced bronchospasm in male Harlan-Sprague-Dawley rats when administered intraduodenally. It counts as functional.
The test system of test [5] is Rattus norvegicus. The experiment in a line: Antiallergic activity by passive cutaneous anaphylaxis test in ovalbumin sensitized male Harlan-Sprague-Dawley rats at 25 mg/kg oral dose (inactive). Format: functional, organism-based. On the set-up: dose 25 mg/kg. The method in brief:
(§2)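 Donor rats got egg albumin im (1 mg/rat) plus killed B. pertussis vaccine ip (2 × 10¹⁰ organisms/rat) and were bled 10–12 days later for IgE-rich antiserum. Recipient rats (100–150 g) were sensitized intradermally with 0.1 mL of 1:2.5 and 1:10 antiserum dilutions.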

Test [6] has as its system Rattus norvegicus. The experiment in a line: In vivo bronchodilator activity in methacholine (intravenous) induced bronchospasm in male Harlan-Sprague-Dawley rats when administered intraduodenally; statistically significant inhibition of < 50% at thr stated dose. Format: functional.
Test [7] has as its system Rattus norvegicus. As to the kind of experiment: Antiallergic activity was evaluated by passive cutaneous anaphylaxis test in egg albumin sensitized male Harlan-Sprague-Dawley rats when administered perorally. It counts as functional. To be noted: po. The procedure, abridged: as §2
The subject of test [8] is Rattus norvegicus. The experiment in a line: Antiallergic activity by passive cutaneous anaphylaxis test in rats by intravenous administration. It counts as functional. The method in brief: as §2
The species entered for test [9] is Rattus norvegicus. The experiment in a line: Antiallergic activity in in vitro antigen-induced histamine release from isolated mast cells. It counts as functional, cell-based. The procedure, abridged:
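Peritoneal lavage cells from male Harlan-Sprague-Dawley rats (200–300 g), collected in HBSS with 0.1% human albumin and 5 mM phosphate. Cells were sensitized 2 h at 37 °C in rat antiserum with heparin, then challenged with EA; drug was added together with antigen at several concentrations, 4 trials each. After 10 min, histamine was measured fluorimetrically and % inhibition calculated vs drug-free release.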

For test [10], the system named is Rattus norvegicus. As to the kind of experiment: Antiallergic activity by passive cutaneous anaphylaxis test in ovalbumin sensitized male Harlan-Sprague-Dawley rats administered perorally. Conditions: po. Format: functional. The method in brief: as §2
Test [11] is described as follows: Inhibition of rat lung cGMP-Phosphodiesterase.
Test [12] concerns Rattus norvegicus. The experiment in a line: Antiallergic activity by passive cutaneous anaphylaxis test in rats by intraduodenal administration. It counts as functional. The method in brief:
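Recipient male Harlan-Sprague-Dawley or Wistar rats (100–150 g) received 0.1 mL intradermal antiserum at 1:2.5 and 1:10. Donor antiserum came from rats given egg albumin 1 mg im plus killed B. pertussis 2 × 10¹⁰ ip, bled 10–12 days later. After 48 h, drug went intraduodenally under anesthesia, then iv egg albumin 25 mg/kg with Evans blue 25 mg/kg. Read-out was spot-diameter inhibition versus controls, ≥5 rats/dose; ED50 was estimated.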

The subject of test [13] is Rattus norvegicus. As to the kind of experiment: Percent inhibition of PCA reaction in anesthetized rats at 47.6 mg/kg oral administration for 24 hr r. It counts as functional. The method in brief: (§3)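 Passive cutaneous anaphylaxis in anesthetized rats. Passive sensitization used intradermal IgE antiserum (1:2.5 and 1:10), with a 48-h latent period. Intraduodenal or oral dose is expressed as free-acid equivalent of the salt given. Rats were challenged at 15 min, 3, 6 or 24 h with iv egg albumin 25 mg/kg plus Evans blue 25 mg/kg. Inhibition was calculated from mean spot diameters versus vehicle controls, 10 animals per dose.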

The test system of test [14] is Rattus norvegicus. As to the kind of experiment: Percent inhibition of PCA reaction in anesthetized rats at 47.6 mg/kg oral administration for 3 hr. Format: functional. The method in brief:
as §3

The test system of test [15] is Rattus norvegicus. The experiment in a line: Percent inhibition of PCA reaction in anesthetized rats at 47.6 mg/kg oral administration for 6 hr. Format: functional. The method in brief:
as §3

Test [16] has as its system Rattus norvegicus. The experiment in a line: Percent inhibition of PCA reaction in anesthetized rats after 11.7 mg/kg intraduodenal administration for 15 min. Format: functional. To be noted: 0.25 h. The method in brief:
as §3

For test [17], the system named is Rattus norvegicus. As to the kind of experiment: Percent inhibition of PCA reaction in anesthetized rats at 47.6 mg/kg oral administration for 15 min. Conditions: 0.25 h. It counts as functional. The procedure, abridged: as §3
For test [18], the species on record is Rattus norvegicus. The experiment in a line: Antiallergic activity by passive cutaneous anaphylaxis test in vitro in rats. It counts as functional. The procedure, abridged: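 Peritoneal mast cells were lavaged from male Harlan-Sprague-Dawley rats (200–300 g) with HBSS containing 0.1% albumin and 5 mM phosphate. Cells were sensitized with IgE antiserum plus heparin for 2 h at 37 °C, then challenged with egg albumin, drug added simultaneously. After 10 min, histamine was measured fluorimetrically; inhibition versus no-drug release, four trials per concentration.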

The subject of test [19] is Rattus norvegicus. The experiment in a line: Percent inhibition of PCA reaction in anesthetized rats at 11.7 mg/kg intraduodenal administration for 3 hr.
The test system of test [20] is Rattus norvegicus. As to the kind of experiment: Antiallergic activity by passive cutaneous anaphylaxis test in ovalbumin sensitized male Harlan-Sprague-Dawley rats by oral dose. It counts as functional. The method in brief: as §2

In the test filed under Cavia porcellus [1], `Cc1nc2c([nH]1)C(=O)N1CCN=C1N2CC(C)C` yielded an IC50 of 2.8 µg/mL (≈ 11.3 µM). Besides, the median effective dose (ED50) in the test on Rattus norvegicus [2] is 5.4 mg/kg.
`CSc1nc2c([nH]1)N(Cc1ccc(Cl)cc1)C1=NCCN1C2=O`: in the test filed under Cavia porcellus [3], the concentration for half-maximal inhibition (IC50) came to 13.7 µg/mL (≈ 39.4 µM). In the test with Rattus norvegicus [4], the ED50 is greater than 30 mg/kg.
Turning to `Cc1nc2c([nH]1)N(Cc1ccc(Cl)cc1)C1=NCCN1C2=O`, the concentration for half-maximal inhibition (IC50) in the test listed under Cavia porcellus [1] is 5.3 µg/mL (≈ 16.8 µM). The molecule also registered an ED50 in the test on Rattus norvegicus [4] of 1.3 mg/kg.
Consider `O=C1c2nc[nH]c2N(Cc2ccccc2)C2=NCCN12`, for which the IC50 in the test filed under Cavia porcellus [1] was 22.5 µg/mL (≈ 84.2 µM). In addition, in the test on Rattus norvegicus [5], the ED50 result was “inactive”.
In turn, `O=C1c2[nH]cnc2N(Cc2ccc(Cl)c(Cl)c2)C2=NCCN12` displayed an IC50 in the test listed under Cavia porcellus [1] of 12.5 µg/mL (≈ 37.2 µM).
Consider `O=C1c2[nH]nnc2N(Cc2ccc(F)cc2)C2=NCCN12`, for which, in the test filed under Cavia porcellus [1], the IC50 was greater than 200 µg/mL. In the test on Rattus norvegicus [6], this molecule had an ED50 greater than 10 mg/kg.
In the case of `Cc1nc2c(n1C)C(=O)N1CC(C)N=C1N2Cc1ccc(Cl)cc1` (stereo unspecified), the IC50 in the test listed under Cavia porcellus [1] amounted to 7.9 µg/mL (≈ 23 µM). For the same molecule, the ED50 amounted to 7.5 mg/kg in the test on Rattus norvegicus [4], 14.2 mg/kg in the test with Rattus norvegicus [2] and 38.7 mg/kg with Rattus norvegicus [7].
Consider `O=C1c2[nH]cnc2N(CCc2ccc(Cl)cc2)C2=NCCN12`, for which, in the test listed under Cavia porcellus [1], the IC50 worked out at 53 µg/mL (≈ 168 µM). In addition, the ED50 result in the test with Rattus norvegicus [5] is “inactive”.
`CC(C)CN1C2=NCCN2C(=O)c2[nH]c(C(C)C)nc21` returned a concentration for half-maximal inhibition (IC50) in the test listed under Cavia porcellus [1] of 11.5 µg/mL (≈ 41.8 µM). Further, the figures for the ED50 in the test with Rattus norvegicus [4] and with Rattus norvegicus [7] were 9.5 mg/kg and 15.3 mg/kg, respectively.
With `CSC1=C2N=CN=C2N(Cc2ccc(Cl)cc2)C2=NCCN21`, in the test filed under Cavia porcellus [3], half-maximal inhibition (IC50) was put at 8.1 µg/mL (≈ 24.4 µM). Besides, the ED50 in the test on Rattus norvegicus [4] was greater than 30 mg/kg.
Consider `O=C([O-])c1cc(=O)c2c(OCC(O)COc3cccc4oc(C(=O)[O-])cc(=O)c34)cccc2o1.[Na+].[Na+]` [CROMOLYN SODIUM], for which the 50% effective dose (ED50) in the test on Rattus norvegicus [8] worked out at 0.29 mg/kg. The molecule further yielded a half-inhibitory concentration (IC50) in the test filed under Rattus norvegicus [9] of 8 µM.
In the test with Rattus norvegicus [6], `O=C1N2CCN=C2c2[nH]cnc2N1Cc1ccc(Cl)cc1` yielded an ED50 greater than 50 mg/kg.
`Oc1c2ncnc-2n(Cc2ccc(Cl)cc2)c2nccn12` returned an IC50 in the test listed under Cavia porcellus [1] of 4.1 µg/mL (≈ 13.7 µM). In the test on Rattus norvegicus [4], this molecule had an ED50 of 8.1 mg/kg.
With `Cc1nc2c([nH]1)C(=O)N1CC(C)N=C1N2Cc1ccc(Cl)cc1` (stereo unspecified), inhibition in the test listed under Cavia porcellus [1] was half-maximal at 4.4 µg/mL (≈ 13.3 µM) (IC50). The ED50 stood at 1 mg/kg in the test with Rattus norvegicus [4], 1.23 mg/kg in the test on Rattus norvegicus [2] and 30.2 mg/kg in the test with Rattus norvegicus [7].
Molecule `CC(C)CN1C2=NC(C)CN2C(=O)c2[nH]cnc21` (stereo unspecified) came in with an IC50 in the test listed under Cavia porcellus [1] of 14 µg/mL (≈ 56.6 µM). Also, in the test on Rattus norvegicus [10], the median effective dose (ED50) is greater than 30 mg/kg.
As to `O=C1c2[nH]cnc2N(Cc2ccc(F)cc2)C2=NCCN12`, in the test listed under Cavia porcellus [1], it took 17.5 µg/mL (≈ 61.3 µM) to reach half-maximal inhibition (IC50).
On to `Cn1c(=O)c2nc[nH]c2n(C)c1=O.O` [THEOPHYLLINE], for which the concentration for half-maximal inhibition (IC50) in the test listed under Cavia porcellus [3] came out at 18.5 µg/mL; in the test filed under Rattus norvegicus [18] it was 2500 µM. Besides, the Ki in test [11] is 1150 µM. In addition, the ED50 in the test on Rattus norvegicus [12] was 11.7 mg/kg; in the test with Rattus norvegicus [8] it was greater than 7.9 mg/kg. Besides, the inhibition in vivo at 47.6 mg/kg in the test with Rattus norvegicus [13] was found to be 0%; with Rattus norvegicus [14] it was 52.5%; in the test with Rattus norvegicus [15], 13%; in the test on Rattus norvegicus [17], 51.9%. For the same molecule, the inhibition in vivo at 11.7 mg/kg in the test on Rattus norvegicus [16] is 42.4%; in the test with Rattus norvegicus [19], 25.1%.
As to `CC(C)CN1C2=NCCN2C(=O)c2[nH]cnc21`, the 50% inhibitory concentration (IC50) in the test listed under Cavia porcellus [1] was found to be 6.3 µg/mL (≈ 27 µM). Further, in the test on Rattus norvegicus [20], the median effective dose (ED50) is greater than 25 mg/kg.
`CCCCCCCCN1C2=NCCN2C(=O)c2[nH]cnc21` came in with an IC50 in the test listed under Cavia porcellus [3] of 24.5 µg/mL (≈ 84.7 µM).
In the case of `CCc1nc2c([nH]1)N(Cc1ccc(Cl)cc1)C1=NCCN1C2=O`, the half-inhibitory concentration (IC50) in the test listed under Cavia porcellus [1] was 13 µg/mL (≈ 39.4 µM). In addition, the ED50 with Rattus norvegicus [6] was greater than 10 mg/kg.
`O=C1c2[nH]cnc2N(Cc2cccc(Cl)c2)C2=NCCN12` gave an IC50 in the test listed under Cavia porcellus [1] of 12.5 µg/mL (≈ 41.4 µM).
